Results published in ChEMBL document CHEMBL1136477, “beta-alanine dipeptides as MC4R agonists” (Bioorg Med Chem Lett, 2003).

What was measured:
Melanocortin receptor 4 [1] = target: T1, Melanocortin receptor 4 (Homo sapiens, UniProt P32245); test: Binding activity was measured using membranes of Hi5 cells expressing the human MC4R receptors; type: cell membranes, BTI-TN-5B1-4
Melanocortin receptor 4 [2] = target: T1, Melanocortin receptor 4; test: Stimulation of adenylate cyclase in HEK293 cells expressing the human MC4R receptor was determined by measuring cAMP accumulation using the RPA559 SPA assay; type: functional, cell-based
Outline: (§1)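 HEK293 cells stably expressing human MC4R (MEM, G418, 10% heat-inactivated FBS) seeded 5×10^4 cells/well overnight. Then 10 min at 37 °C with 0.1 mM IBMX and increasing compound (1% DMSO final). After lysis, cAMP read by SPA kit. EC50 by non-linear regression. Intrinsic activity is % of NDP-a-MSH maximum. Run twice or three times in duplicate.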

[3] = Intrinsic activity was expressed as percent of maximal activity achieved by NDP-alpha-MSH.; type: functional; outline: as §1

T1 sequence (P32245 whole entry): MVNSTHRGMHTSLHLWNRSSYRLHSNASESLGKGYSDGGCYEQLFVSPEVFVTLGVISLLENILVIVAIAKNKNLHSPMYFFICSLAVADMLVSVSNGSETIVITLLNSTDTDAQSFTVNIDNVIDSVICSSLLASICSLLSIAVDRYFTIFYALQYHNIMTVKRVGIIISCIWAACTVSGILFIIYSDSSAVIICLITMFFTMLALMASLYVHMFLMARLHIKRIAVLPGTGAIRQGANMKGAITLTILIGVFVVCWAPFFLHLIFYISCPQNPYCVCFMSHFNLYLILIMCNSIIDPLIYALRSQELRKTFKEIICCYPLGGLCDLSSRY

| Structure (SMILES) | IC50 (Melanocortin receptor 4 [1]) [nM] | EC50 (Melanocortin receptor 4 [2]) [nM] | Max stimulation [3] [%] |
| --- | --- | --- | --- |
| CN(C)CCC(=O)NCCC(=O)N[C@H](Cc1ccc(Cl)cc1)C(=O)N1CCC(Cn2cncn2)(C2CCCCC2)CC1 | 11 |  |  |
| CC(=O)NCCC(=O)N[C@H](Cc1ccc(Cl)cc1)C(=O)N1CCC(Cn2cncn2)(C2CCCCC2)CC1 | 12 |  |  |
| O=C(C[C@@H]1CCCN1)N[C@H](Cc1ccc(Cl)cc1)C(=O)N1CCC(Cn2cncn2)(C2CCCCC2)CC1 | 22 |  |  |
| O=C(N[C@H](Cc1ccc(Cl)cc1)C(=O)N1CCC(Cn2cncn2)(C2CCCCC2)CC1)[C@H]1CCCNC1 | 9 |  |  |
| O=C(CCNC(=O)C(F)(F)F)N[C@H](Cc1ccc(Cl)cc1)C(=O)N1CCC(Cn2cncn2)(C2CCCCC2)CC1 | 180 |  |  |
| CC(C)(CN)C(=O)N[C@H](Cc1ccc(Cl)cc1)C(=O)N1CCC(Cn2cncn2)(C2CCCCC2)CC1 | 30 |  |  |
| O=C(CCNC(=O)[C@@H]1CCCNC1)N[C@H](Cc1ccc(Cl)cc1)C(=O)N1CCC(Cn2cncn2)(C2CCCCC2)CC1 | 25 |  |  |
| COCC(=O)NCCC(=O)N[C@H](Cc1ccc(Cl)cc1)C(=O)N1CCC(Cn2cncn2)(C2CCCCC2)CC1 | 21 |  |  |
| O=C(CCN1CCCCC1)NCCC(=O)N[C@H](Cc1ccc(Cl)cc1)C(=O)N1CCC(Cn2cncn2)(C2CCCCC2)CC1 | 12 |  |  |
| NCCC(=O)N[C@H](Cc1ccc(Cl)cc1)C(=O)N1CCC(Cn2cncn2)(C2CCCCC2)CC1 | 16 | 170 | 92 |
| CNCCC(=O)N[C@H](Cc1ccc(Cl)cc1)C(=O)N1CCC(Cn2cncn2)(C2CCCCC2)CC1 | 10 | 70 | 98 |
| CN(C)CCC(=O)N[C@H](Cc1ccc(Cl)cc1)C(=O)N1CCC(Cn2cncn2)(C2CCCCC2)CC1 | 10 | 40 | 98 |
| O=C(N[C@H](Cc1ccc(Cl)cc1)C(=O)N1CCC(Cn2cncn2)(C2CCCCC2)CC1)C1CNC1 | 16 |  |  |
| O=C(N[C@H](Cc1ccc(Cl)cc1)C(=O)N1CCC(Cn2cncn2)(C2CCCCC2)CC1)[C@H]1Cc2ccccc2CN1 |  |  | 99 |
| O=C(CCNCc1ccccc1)N[C@H](Cc1ccc(Cl)cc1)C(=O)N1CCC(Cn2cncn2)(C2CCCCC2)CC1 | 14 |  |  |
| O=C(CCNC(=O)c1ccccc1)N[C@H](Cc1ccc(Cl)cc1)C(=O)N1CCC(Cn2cncn2)(C2CCCCC2)CC1 | 90 |  |  |
| O=C(CCNC(=O)[C@H]1CCCNC1)N[C@H](Cc1ccc(Cl)cc1)C(=O)N1CCC(Cn2cncn2)(C2CCCCC2)CC1 | 22 |  |  |
| O=C(CCN(Cc1ccccc1)Cc1ccccc1)N[C@H](Cc1ccc(Cl)cc1)C(=O)N1CCC(Cn2cncn2)(C2CCCCC2)CC1 | 110 |  |  |
| CC(C)(N)CC(=O)N[C@H](Cc1ccc(Cl)cc1)C(=O)N1CCC(Cn2cncn2)(C2CCCCC2)CC1 | 18 |  |  |
| O=C(N[C@H](Cc1ccc(Cl)cc1)C(=O)N1CCC(Cn2cncn2)(C2CCCCC2)CC1)[C@@H]1CCCNC1 | 12 |  |  |
